From ChEMBL document CHEMBL1155356, “Design, synthesis, and structure-activity relationship of novel orally efficacious pyrazole/sulfonamide based dihydroquinoline gamma-secretase inhibitors” (Bioorg Med Chem Lett, 2009)
Values belong to the compound of their own block, whether it stands above or below them.

What was measured:
Gamma-secretase = assay: Inhibition of Gamma-secretase in human IMR-32 cells after 2 hrs by ELISA assay; type: cell-based
How it was run: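 γ-Secretase came from IMR-32 cell membranes, and compound was first diluted in DMSO. Reaction at 37 °C was started with MBPC-125 Swedish substrate, run for 2 h, then stopped with SDS. Cleaved substrate was measured by Aβ40-specific ELISA. Values are means of three experiments.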

[1] = (§1) Oxidative metabolic stability in human liver microsomes at 1 uM after 30 mins in presence of 1 mM NADPH; type: ADME, Microsome; settings: liver microsomes, read-out: Stability
How it was run: (§2)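 Oxidative stability: compound at 1 µM incubated 30 min at 37 °C in phosphate buffer with liver microsomes (0.5 mg/ml protein) plus 1 mM NADPH. Percent parent remaining reported. Human or mouse microsomes per line.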

[2] = Oxidative metabolic stability in mouse liver microsomes at 1 uM after 30 mins in presence of 1 mM NADPH; type: ADME, Microsome; settings: for remaining at 0.5 h, 1 µM: liver microsomes, read-out: Stability; for Stability: microsomes, 0.5 h, 1 µM; how it was run: as §2
Liver microsomes = assay: as §1; type: ADME, Microsome; settings: microsomes, 0.5 h, 1 µM; how it was run: as §2

- IC50 (Gamma-secretase): 0.17 nM
- remaining at 0.5 h, 1 µM [1]: 80%
- remaining at 0.5 h, 1 µM [2]: 77%
Structure (SMILES): N#Cc1ccc2c(c1)N(S(=O)(=O)c1ccc(C(F)(F)F)cc1)C(C1CC1)c1c[nH]nc1-2 (racemic)

- IC50 (Gamma-secretase): 0.42 nM
- remaining at 0.5 h, 1 µM [1]: 8%
- remaining at 0.5 h, 1 µM [2]: 11%
Structure (SMILES): O=S(=O)(c1ccc(F)cc1)N1c2ccccc2-c2n[nH]cc2C1C1CC1 (racemic)

- IC50 (Gamma-secretase): 0.24 nM
- remaining at 0.5 h, 1 µM [1]: 59%
- remaining at 0.5 h, 1 µM [2]: 55%
Structure (SMILES): O=S(=O)(c1ccc(C(F)(F)F)cc1)N1c2cc(-n3ccnc3)ccc2-c2n[nH]cc2C1C1CC1 (racemic)

- IC50 (Gamma-secretase): 0.17 nM
- remaining at 0.5 h, 1 µM [1]: 4%
- remaining at 0.5 h, 1 µM [2]: 15%
Structure (SMILES): O=S(=O)(c1ccc(Cl)cc1)N1c2ccccc2-c2n[nH]cc2C1C1CC1 (racemic)

- IC50 (Gamma-secretase): 0.37 nM
- remaining at 0.5 h, 1 µM [1]: 60%
- remaining at 0.5 h, 1 µM [2]: 55%
Structure (SMILES): O=S(=O)(c1ccc(OC(F)(F)F)cc1)N1c2ccc(F)cc2-c2n[nH]cc2C1C1CC1 (racemic)

- IC50 (Gamma-secretase): 0.26 nM
- Stability (Liver microsomes): Not Active
- Stability [2]: Not Active
Structure (SMILES): COC(=O)c1ccc2c(c1)N(S(=O)(=O)c1ccc(C(F)(F)F)cc1)C(C1CC1)c1c[nH]nc1-2 (racemic)

- IC50 (Gamma-secretase): 1.3 nM
- remaining at 0.5 h, 1 µM [1]: 62%
- remaining at 0.5 h, 1 µM [2]: 49%
Structure (SMILES): O=S(=O)(c1ccc(Cl)cn1)N1c2ccc(F)cc2-c2n[nH]cc2C1C1CC1 (racemic)

- IC50 (Gamma-secretase): 0.31 nM
- remaining at 0.5 h, 1 µM [1]: 45%
- remaining at 0.5 h, 1 µM [2]: 49%
Structure (SMILES): O=S(=O)(c1ccc(C(F)(F)F)cc1)N1c2ccccc2-c2n[nH]cc2C1C1CC1 (racemic)

- IC50 (Gamma-secretase): 0.41 nM
- remaining at 0.5 h, 1 µM [1]: 60%
- remaining at 0.5 h, 1 µM [2]: 32%
Structure (SMILES): O=S(=O)(c1ccc(C(F)(F)F)cc1)N1c2cc(-c3cscn3)ccc2-c2n[nH]cc2C1C1CC1 (racemic)

- IC50 (Gamma-secretase): 0.26 nM
- remaining at 0.5 h, 1 µM [1]: 80%
- remaining at 0.5 h, 1 µM [2]: 78%
Structure (SMILES): O=S(=O)(c1ccc(C(F)(F)F)cc1)N1c2cc(I)ccc2-c2n[nH]cc2C1C1CC1 (single isomer, unassigned; enantiomer 3)

Continued, compound first:

Structure (SMILES): CC1c2c[nH]nc2-c2ccc(OC(=O)N(C)C)cc2N1S(=O)(=O)c1ccc(Cl)cc1 (racemic)
- IC50 (Gamma-secretase): 0.93 nM
- remaining at 0.5 h, 1 µM [1]: 0%
- remaining at 0.5 h, 1 µM [2]: 0%

Structure (SMILES): CC1c2c[nH]nc2-c2ccc(OCc3ccccc3)cc2N1S(=O)(=O)c1ccc(Cl)cc1 (racemic)
- IC50 (Gamma-secretase): 1.5 nM
- remaining at 0.5 h, 1 µM [1]: 0%
- remaining at 0.5 h, 1 µM [2]: 1%

Structure (SMILES): Cc1nc2c(s1)N(S(=O)(=O)c1ccc(C(F)(F)F)cc1)C(C1CC1)c1c[nH]nc1-2 (racemic)
- IC50 (Gamma-secretase): 24 nM
- remaining at 0.5 h, 1 µM [1]: 31%
- remaining at 0.5 h, 1 µM [2]: 8%

Structure (SMILES): CC1c2c[nH]nc2-n2ccnc2N1S(=O)(=O)c1ccc(Cl)cc1 (racemic)
- IC50 (Gamma-secretase): 27 nM
- remaining at 0.5 h, 1 µM [1]: 74%
- remaining at 0.5 h, 1 µM [2]: 56%

Structure (SMILES): CC1c2cn[nH]c2-c2ccccc2N1S(=O)(=O)c1cccnc1 (racemic)
- IC50 (Gamma-secretase): 140 nM
- remaining at 0.5 h, 1 µM [2]: 3%

Structure (SMILES): CC1c2c[nH]nc2-c2cc(F)ccc2N1S(=O)(=O)c1cn(C)cn1 (racemic)
- IC50 (Gamma-secretase): 5500 nM
- remaining at 0.5 h, 1 µM [1]: 76%
- remaining at 0.5 h, 1 µM [2]: 65%

Structure (SMILES): O=[N+]([O-])c1ccc(S(=O)(=O)N2c3cc(F)c(F)cc3-c3n[nH]cc3C2C2CC2)cc1 (racemic)
- IC50 (Gamma-secretase): 40 nM
- Stability (Liver microsomes): Not Active
- Stability [2]: Not Active

Structure (SMILES): CC1c2cn[nH]c2-c2ccc(O)cc2N1S(=O)(=O)c1ccc(Cl)cc1 (racemic)
- IC50 (Gamma-secretase): 0.65 nM
- remaining at 0.5 h, 1 µM [1]: 50%
- remaining at 0.5 h, 1 µM [2]: 27%

Structure (SMILES): CC1c2c[nH]nc2-c2cc(Cl)sc2N1S(=O)(=O)c1ccc(C(F)(F)F)cc1 (racemic)
- IC50 (Gamma-secretase): 4.5 nM
- remaining at 0.5 h, 1 µM [1]: 3%
- remaining at 0.5 h, 1 µM [2]: 18%

Structure (SMILES): O=S(=O)(c1ccc(Cl)s1)N1c2cc(F)c(F)cc2-c2n[nH]cc2C1C1CC1 (racemic)
- IC50 (Gamma-secretase): 0.52 nM
- remaining at 0.5 h, 1 µM [1]: 4%
- remaining at 0.5 h, 1 µM [2]: 9%

Structure (SMILES): COc1ccc2c(c1)N(S(=O)(=O)c1ccc(Cl)cc1)C(C)c1c[nH]nc1-2 (racemic)
- IC50 (Gamma-secretase): 2 nM
- remaining at 0.5 h, 1 µM [1]: 1%
- remaining at 0.5 h, 1 µM [2]: 1%

Structure (SMILES): O=S(=O)(c1ccccc1)N1c2ccccc2-c2n[nH]cc2C1C1CC1 (single isomer, unassigned; enantiomer 1)
- IC50 (Gamma-secretase): 4.2 nM
- Stability (Liver microsomes): Not Active
- Stability [2]: Not Active

Structure (SMILES): O=S(=O)(c1ncc(Cl)s1)N1c2cc(F)c(F)cc2-c2n[nH]cc2C1C1CC1 (single isomer, unassigned; enantiomer 2)
- IC50 (Gamma-secretase): 0.46 nM
- remaining at 0.5 h, 1 µM [1]: 23%
- remaining at 0.5 h, 1 µM [2]: 4%
